In ChEMBL document CHEMBL4402581, “Monohydrazone Based G-Quadruplex Selective Ligands Induce DNA Damage and Genome Instability in Human Cancer Cells” (J Med Chem, 2020):
Activity calls are given as the source filed them. The calls are words filed in the database; no cut-off is given here.

Tests used:
[1] = tested on: Quadruplex DNA; assay: Binding affinity at FAM/TAMRA-tagged c-Kit2 G4 quadruplex DNA assessed as melting temperature at 2 uM in presence of 25 fold excess duplex DNA by FRET melting assay (reference value: 69.7 +/- 0.3 degreeC); assay type: nucleic-acid assay
In short: (§1)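 Dual FAM/TAMRA-labelled oligos (0.2 μM) in 20 mM K phosphate pH 7.0 with 5 mM KCl, annealed 90 °C 5 min, slow-cooled overnight, held 4 °C 24 h. The Tel21 parallel form was annealed at high DNA concentration. Ligand 2 μM. Unlabelled ds12 duplex competitor at 0, 5 or 10 μM final. Tm was read from FRET melting curves.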

[2] = tested on: HeLa; assay: Cytotoxicity against human HeLa cells assessed as reduction in cell viability incubated for 24 hrs followed by 48 hrs of recovery in drug free medium by MTT assay; assay type: functional, cell-based
In short: (§2)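 Cells grown in DMEM with 10% FBS and 1% glutamine at 37 °C, 5% CO2, and seeded 25 × 10^4 per well. Treatment began 24 h after seeding and lasted 1 or 24 h, followed by 48 h in drug-free medium. MTT was added for 1 h at 37 °C, then DMSO solubilization and absorbance at 595 nm. IC50 came from linear regression; two independent experiments, each in triplicate.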

[3] = tested on: U2OS; assay: Cytotoxicity against human U2OS cells assessed as reduction in cell viability incubated for 24 hrs followed by 48 hrs of recovery in drug-free medium by MTT assay; assay type: functional, cell-based; in short: as §2
[4] = tested on: Quadruplex DNA; assay: Binding affinity at FAM/TAMRA-tagged parallel Tel21 G4 quadruplex DNA assessed as melting temperature at 2 uM by FRET melting assay (reference value: 55.4 +/- 0.2 degreeC); assay type: nucleic-acid assay; in short: as §1
[5] = tested on: HeLa; assay: Cytotoxicity against human HeLa cells assessed as reduction in cell viability incubated for 1 hr followed by 48 hrs of recovery in drug free medium by MTT assay; assay type: functional, cell-based; in short: as §2
[6] = molecular target: Quadruplex DNA; assay: Displacement of Thiazole orange from parallel Tel23 G4 quadruplex DNA incubated for 3 mins by spectrofluorimetry; assay type: nucleic-acid assay
In short: (§3)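 Pre-folded DNA (0.25 μM) in K phosphate/KCl buffer was mixed with thiazole orange: 0.50 μM for G4s, 0.75 μM for duplex. Ligand was added stepwise from 0.5 to 10 equiv, with 3 min equilibration at 20 °C after each addition. Excitation 495 nm; emission read at 543 nm. Displacement % = 100 − (F/F0 × 100). DC50 is the concentration giving 50% displacement.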

[7] = Displacement of Thiazole orange from hairpin duplex DNA incubated for 3 mins by spectrofluorimetry; in short: as §3
[8] = tested on: Quadruplex DNA; assay: Effect on c-Myc G4 quadruplex DNA architecture at 10 mol.equiv by circular dichroism spectral analysis; assay type: nucleic-acid assay
In short: (§4)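 CD spectra of 15 μM G4s or 30 μM hairpin in 20 mM K phosphate pH 7.0 with 5 mM KCl, after annealing. Recorded at 20 °C over 230–360 nm, three scans averaged, buffer baseline subtracted. Ligand was added at 10 mol equiv to the folded DNA from a 10 mM DMSO stock.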

[9] = tested on: Quadruplex DNA; assay: Stabilization of human Tel23 G4 quadruplex DNA assessed as change in melting temperature at 10 mol.equiv by circular dichroism melting assay; assay type: nucleic-acid assay
In short: (§5)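 CD melting from 20 to 100 °C at 1 °C/min, monitored at 264 nm (c-Kit1, c-Kit2, c-Myc, Tel23-p), 287 nm (Tel23-h) or 280 nm (hairpin). Ligand was at 10 mol equiv with folded DNA (15 μM G4, 30 μM hairpin). ΔTm is Tm with ligand minus Tm without, from curve fits, averaged over triplicates.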

[10] = Stabilization of hairpin-duplex DNA assessed as change in melting temperature at 10 mol.equiv by circular dichroism melting assay; in short: as §5
[11] = tested on: Quadruplex DNA; assay: Binding affinity at FAM/TAMRA-tagged parallel Tel21 G4 quadruplex DNA assessed as melting temperature at 2 uM in presence of 50 fold excess duplex DNA by FRET melting assay (reference value: 55.4 +/- 0.2 degreeC); assay type: nucleic-acid assay; in short: as §1
[12] = tested on: Quadruplex DNA; assay: Effect on parallel Tel23 G4 quadruplex DNA architecture at 10 mol.equiv by circular dichroism spectral analysis; assay type: nucleic-acid assay; in short: as §4
[13] = tested on: Quadruplex DNA; assay: Stabilization of c-Kit1 G4 quadruplex DNA assessed as change in melting temperature at 10 mol.equiv by circular dichroism melting assay; assay type: nucleic-acid assay; in short: as §5
[14] = tested on: U2OS; assay: Induction of DNA damage in human U2OS cells assessed as increase in phosphorylated 53BPI foci colocalization with gammaH2AX foci at 10 uM incubated for 4 hrs by immunofluorescence microscopy; assay type: functional, cell-based
In short: (§6)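 U2OS cells were treated with 10 μM for 4 h, pre-extracted 3 min with CSK buffer containing 0.5% Triton X-100, and fixed in 2% paraformaldehyde. Co-stained 1 h for 53BP1 and γH2AX, with DAPI counterstain. Foci were counted per nucleus and normalized to the untreated mean, across three biological replicates.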

[15] = tested on: Quadruplex DNA; assay: Binding affinity at FAM/TAMRA-tagged parallel Tel21 G4 quadruplex DNA assessed as melting temperature at 2 uM in presence of 25 fold excess duplex DNA by FRET melting assay (reference value: 55.4 +/- 0.2 degreeC); assay type: nucleic-acid assay; in short: as §1
[16] = tested on: Quadruplex DNA; assay: Effect on c-Kit1 G4 quadruplex DNA architecture at 10 mol.equiv by circular dichroism spectral analysis; assay type: nucleic-acid assay; in short: as §4
[17] = tested on: Quadruplex DNA; assay: Stabilization of c-Kit2 G4 quadruplex DNA assessed as change in melting temperature at 10 mol.equiv by circular dichroism melting assay; assay type: nucleic-acid assay; in short: as §5
[18] = tested on: Quadruplex DNA; assay: Stabilization of G4 quadruplex DNA in human U2OS cells assessed as change in size of BG4 foci at 2 uM incubated for 24 hrs by immunofluorescence microscopy; assay type: cell-based
[19] = tested on: Quadruplex DNA; assay: Stabilization of parallel Tel23 G4 quadruplex DNA assessed as change in melting temperature at 10 mol.equiv by circular dichroism melting assay; assay type: nucleic-acid assay; in short: as §5
[20] = tested on: Quadruplex DNA; assay: Stabilization of c-Myc G4 quadruplex DNA assessed as change in melting temperature at 10 mol.equiv by circular dichroism melting assay; assay type: nucleic-acid assay; in short: as §5
[21] = tested on: Quadruplex DNA; assay: Effect on human Tel23 G4 quadruplex DNA architecture at 10 mol.equiv by circular dichroism spectral analysis; assay type: nucleic-acid assay; in short: as §4
[22] = tested on: Quadruplex DNA; assay: Binding affinity at FAM/TAMRA-tagged c-Kit2 G4 quadruplex DNA assessed as melting temperature at 2 uM in presence of 50 fold excess duplex DNA by FRET melting assay (reference value: 69.7 +/- 0.3 degreeC); assay type: nucleic-acid assay; in short: as §1
[23] = tested on: Quadruplex DNA; assay: Displacement of Thiazole orange from parallel Tel23 G4 quadruplex DNA incubated for 3 mins by spectrofluorimetry relative to control; assay type: nucleic-acid assay; in short: as §3
[24] = tested on: U2OS; assay: Induction of genome instability in human U2OS cells assessed as fold increase in micronuclei formation per 100 cells at 10 uM incubated for 24 hrs by immunofluorescence microscopy relative to control; assay type: functional
In short: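 U2OS cells were treated for 24 h, fixed in 4% paraformaldehyde, permeabilized with 0.5% Triton X-100, and stained with DAPI. Micronuclei were counted per 100 cells.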

[25] = tested on: U2OS; assay: Induction of DNA damage in human U2OS cells assessed as increase in gammaH2AX phosphorylation at S139 at 10 uM incubated for 4 hrs by immunofluorescence microscopy; assay type: functional, cell-based; in short: as §6
[26] = tested on: Quadruplex DNA; assay: Binding affinity at FAM/TAMRA-tagged c-Kit2 G4 quadruplex DNA assessed as melting temperature at 2 uM by FRET melting assay (reference value: 69.7 +/- 0.3 degreeC); assay type: nucleic-acid assay; in short: as §1

SMILES: CC(C)(C)c1cc(/C=N/NC(=N)N)c(O)c(/C=C2/C(=O)Nc3c2ccc2ccccc32)c1.Cl
- Tm [1]: 76.4 °C
- IC50 [2]: 750 nM
- IC50 [3]: 2060 nM
- Tm [4]: 68.6 °C
- IC50 [5]: 3940 nM
- DC50 [6]: 480 nM
- DC50 [7]: 8570 nM
- Activity [8]: inactive
- ΔTm [9]: < 2 °C
- Activity [10]: Active
- Tm [11]: 68.1 °C
- Activity [12]: inactive
- Activity [13]: Active
- Activity [14]: Active
- Tm [15]: 67.7 °C
- Activity [16]: inactive
- Activity [17]: Active
- Activity [18]: inactive
- Activity [19]: Active
- Activity [20]: Active
- Activity [21]: inactive
- Tm [22]: 76.5 °C
- inhibition [23]: 80%
- fold change (FC) [24]: 3
- Activity [25]: Active
- Tm [26]: 77.9 °C
